Data published in ChEMBL document CHEMBL1142820, “Identification of potent and selective MMP-13 inhibitors” (Bioorg Med Chem Lett, 2005).

Experiments:
[1] = target: 72 kDa type IV collagenase (Homo sapiens, UniProt P08253); test: Inhibitory concentration against MMP-2
Procedure, shortened: (§1)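 Continuous fluorescence assay of commercially sourced enzyme cleaving a synthetic peptide whose fluorophore (7-methoxycoumarin or 2-aminobenzoyl) is quenched by 2,4-dinitrophenyl. Signal is read at the fluorophore's excitation/emission wavelengths. MMP-2 was preactivated with APMA. MMP-3 used substrate Mca-PKPLAL-Dpa-AR-NH2.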

[2] = target: Matrix metalloproteinase-14 (Homo sapiens, UniProt P50281); test: Inhibitory concentration against MMP-14
Collagenase 3 = Collagenase 3 (Bos taurus, UniProt O77656); test: Inhibitory concentration against MMP-13 of bovine articular cartilage explants
Bos taurus = species on record: Bos taurus; test: Selectivity ratio for IC50 of MMP-2 to that of MMP-13
Procedure, shortened: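 Both IC50s come from continuous fluorescence assays using quenched peptide substrates (7-methoxycoumarin or 2-aminobenzoyl fluorophore, 2,4-dinitrophenyl quencher), read by plate fluorimeter. MMP-13 was prepared in-house. MMP-2 was commercial and activated with […]. […] The ratio is MMP-2 IC50 over MMP-13 IC50.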

[3] = Inhibitory concentration against MMP-7; procedure, shortened: as §1
[4] = Inhibitory concentration against MMP-9; procedure, shortened: as §1
[5] = Inhibitory concentration against MMP-3; procedure, shortened: as §1
[6] = Total clearance from rat upon iv administration at 2 mg/kg; format: ADME, organism-based; set-up: dose 2 mg/kg, route intravenous; conditions: in vivo
Procedure, shortened: (§2)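 Rats were dosed intravenously at 2 mg/kg and orally at 5 mg/kg. Clearance and iv half-life come from the intravenous arm, oral half-life from the oral arm, and bioavailability from comparison of the two routes.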

Interstitial collagenase = target: T1, Interstitial collagenase (Homo sapiens, UniProt P03956); test: Inhibitory concentration against MMP-1
T1 sequence (P03956 whole entry): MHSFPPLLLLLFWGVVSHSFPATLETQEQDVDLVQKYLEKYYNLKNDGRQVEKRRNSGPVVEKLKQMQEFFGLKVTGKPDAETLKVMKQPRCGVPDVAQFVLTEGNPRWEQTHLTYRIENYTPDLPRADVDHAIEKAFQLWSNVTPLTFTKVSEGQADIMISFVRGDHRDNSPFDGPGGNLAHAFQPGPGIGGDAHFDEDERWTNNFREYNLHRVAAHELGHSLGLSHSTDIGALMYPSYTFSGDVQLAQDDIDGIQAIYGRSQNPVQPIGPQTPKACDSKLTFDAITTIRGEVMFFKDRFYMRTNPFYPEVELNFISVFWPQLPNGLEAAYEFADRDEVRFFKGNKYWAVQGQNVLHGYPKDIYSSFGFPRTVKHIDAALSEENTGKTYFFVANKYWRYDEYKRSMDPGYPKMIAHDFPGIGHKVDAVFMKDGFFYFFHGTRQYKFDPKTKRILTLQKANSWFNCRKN
Procedure, shortened: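 Continuous fluorescence assay with in-house prepared enzyme. The synthetic peptide substrate carries a 7-methoxycoumarin or 2-aminobenzoyl fluorophore quenched by energy transfer to 2,4-dinitrophenyl. Read in plate fluorimeter at fluorophore excitation/emission wavelengths.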

[7] = Oral bioavailability in rat; format: ADME, organism-based; conditions: in vivo; procedure, shortened: as §2
[8] = Half-life in rat upon iv administration; format: ADME, organism-based; conditions: in vivo; procedure, shortened: as §2
[9] = Half-life in rat upon oral administration at 5 mg/kg; format: ADME, organism-based; set-up: dose 5 mg/kg, route oral; conditions: in vivo; procedure, shortened: as §2

72 kDa type IV collagenase, sequence (P08253 whole entry): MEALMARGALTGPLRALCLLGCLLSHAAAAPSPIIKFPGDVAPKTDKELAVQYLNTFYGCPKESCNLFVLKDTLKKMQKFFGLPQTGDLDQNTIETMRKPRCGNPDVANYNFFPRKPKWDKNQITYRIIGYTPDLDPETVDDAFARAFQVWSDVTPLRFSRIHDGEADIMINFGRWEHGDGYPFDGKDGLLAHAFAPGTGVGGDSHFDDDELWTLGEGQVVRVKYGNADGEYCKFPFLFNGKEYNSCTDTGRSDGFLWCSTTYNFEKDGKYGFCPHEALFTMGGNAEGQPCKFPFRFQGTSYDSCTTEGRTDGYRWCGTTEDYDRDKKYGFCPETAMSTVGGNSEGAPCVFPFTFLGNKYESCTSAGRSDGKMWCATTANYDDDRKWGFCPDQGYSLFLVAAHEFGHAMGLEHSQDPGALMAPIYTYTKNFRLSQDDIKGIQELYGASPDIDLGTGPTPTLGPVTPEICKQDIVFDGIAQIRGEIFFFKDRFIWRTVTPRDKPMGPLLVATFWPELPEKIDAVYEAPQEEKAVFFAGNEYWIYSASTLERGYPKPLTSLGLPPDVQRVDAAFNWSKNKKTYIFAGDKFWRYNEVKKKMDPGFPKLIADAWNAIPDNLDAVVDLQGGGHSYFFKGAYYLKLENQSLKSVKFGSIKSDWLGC

Compound	IC50 [1] [nM]	IC50 (Collagenase 3) [nM]	Selectivity (Bos taurus)	further results
COc1cccc2cc(C(=O)Nc3ccc(-c4ccc(S(=O)(=O)N[C@H](C(=O)O)C(C)C)cc4)cc3)oc12	12.1	20.2	0.6	IC50 [2]: 10900 nM
Cc1cc(C)c(N(Cc2ccccc2)S(=O)(=O)c2ccc(OCCNC(=O)c3cc4ccccc4o3)cc2)c(C(=O)NO)c1		10000		
NC(=O)C[C@H](NS(=O)(=O)c1ccc(-c2ccc(NC(=O)c3cc4ccccc4o3)cc2)cc1)C(=O)O		2.53		
O=C(NCCCCN1CCOCC1)c1cc2ccccc2o1		3200		
CC(Oc1cccc2oc(C(=O)Nc3ccc(-c4ccc(S(=O)(=O)N[C@H](C(=O)O)C(C)C)cc4)cc3)cc12)C(=O)O (stereo not given in full)	1590	14.9	107	IC50 [3]: 2500 nM; IC50 [4]: 5600 nM; IC50 [2]: 20000 nM; IC50 [5]: 843 nM
CC(C)[C@H](NS(=O)(=O)c1ccc(-c2ccc(NCc3cc4ccccc4o3)cc2)cc1)C(=O)O	23.3	4.9		IC50 [2]: 6600 nM
CC(C)[C@H](NS(=O)(=O)c1ccc(-c2ccc(NC(=O)c3cc4c(OCc5ccccc5)cccc4o3)cc2)cc1)C(=O)O			18	
CC(C)[C@H](NS(=O)(=O)c1ccc(-c2ccc(NC(=O)c3cc4ccccc4o3)cc2)cc1)C(=O)O	5			clearance [6]: 2 mL/min/kg; IC50 (Interstitial collagenase): > 16000 nM; bioavailability [7]: 24%; half-life [8]: 3.7 h; half-life [9]: 3 h
O=C(Nc1ccc(-c2ccc(S(=O)(=O)N[C@@H](CO)C(=O)O)cc2)cc1)c1cc2ccccc2o1	27.8	4.5		
CC(C)[C@H](NS(=O)(=O)c1ccc(-c2ccc(NC(=O)c3cc4cc(NS(=O)(=O)c5ccccc5)ccc4o3)cc2)cc1)C(=O)O		3.4	5.6	
O=C(O)CNS(=O)(=O)c1ccc(-c2ccc(NC(=O)c3cc4ccccc4o3)cc2)cc1		22		
CC(C)[C@H](NS(=O)(=O)c1ccc(-c2ccc(NC(=O)c3csnn3)cc2)cc1)C(=O)O	2.14			

Continued, in another order:

IC50 [1] [nM]	IC50 (Collagenase 3) [nM]	Selectivity (Bos taurus)	Compound	further results
	1.5		CC(C)[C@H](NS(=O)(=O)c1ccc(-c2ccc(NC(=O)c3cc4cc(N)ccc4o3)cc2)cc1)C(=O)O	
	2.19		CC(C)C[C@H](NS(=O)(=O)c1ccc(-c2ccc(NC(=O)c3cc4ccccc4o3)cc2)cc1)C(=O)O	
3.9	0.43	9.1	CC(C)[C@H](NS(=O)(=O)c1ccc(-c2ccc(NC(=O)c3cc4cc(NS(C)(=O)=O)ccc4o3)cc2)cc1)C(=O)O	
1.9	0.66	2.8	COc1ccc2oc(C(=O)Nc3ccc(-c4ccc(S(=O)(=O)N[C@H](C(=O)O)C(C)C)cc4)cc3)cc2c1	IC50 [2]: 1.5 nM
2	0.7	2.8	CC(C)[C@H](NS(=O)(=O)c1ccc(-c2ccc(NC(=O)c3cc4cc([N+](=O)[O-])ccc4o3)cc2)cc1)C(=O)O	
3.2	0.6	5.3	CC(C)[C@H](NS(=O)(=O)c1ccc(-c2ccc(NC(=O)c3cc4cc(Cl)ccc4o3)cc2)cc1)C(=O)O	
4	0.98	4.1	CC(=O)Nc1ccc2oc(C(=O)Nc3ccc(-c4ccc(S(=O)(=O)N[C@H](C(=O)O)C(C)C)cc4)cc3)cc2c1	
	2.33	6.9	COc1cccc2oc(C(=O)Nc3ccc(-c4ccc(S(=O)(=O)N[C@H](C(=O)O)C(C)C)cc4)cc3)cc12	
